Here are results for 11 compounds from ChEMBL document CHEMBL1126958, “Quinolinecarboxylic acids. 3. Synthesis and antibacterial evaluation of 2-substituted-7-oxo-2,3-dihydro-7H-pyrido[1,2,3-de] [1,4]benzothiazine-6-carboxylic acids related to rufloxacin” (J Med Chem, 1993).

One data set concerns Staphylococcus aureus. As to the kind of experiment: Minimal inhibitory concentration against […] aureus ATCC 6538 strain. In kind it is functional. The procedure, abridged: (§1)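 Agar dilution on TSA agar; compounds added by 2-fold dilution to melted medium at 50 °C just before pouring. Organisms stored at –80 °C, diluted in peptonated water to 1–2 × 10^7 CFU, applied with multipoint inoculator. MIC = lowest concentration preventing visible growth after 24 h at 35 °C.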

In the next data set the test system is Enterobacter cloacae. As to the kind of experiment: Minimal inhibitory concentration against Enterobacter cloacae OMNFI174 strain. In kind it is functional. In outline:
as §1

Another data set deals with Escherichia coli. As to the kind of experiment: Minimal inhibitory concentration against Escherichia coli ISF 432 strain. Type of data set: functional. The procedure, abridged:
as §1

The test system of another data set is Klebsiella pneumoniae. As to the kind of experiment: Minimal inhibitory concentration against Klebsiella pneumoniae ATCC 10031 strain. In kind it is functional. In outline:
as §1

The next data set has as its system Proteus vulgaris. Kind of data set: Minimal inhibitory concentration against Proteus vulgaris CNUR6 strain. In kind it is functional. The procedure, abridged:
as §1

The nature of data set [1]: Minimal inhibitory concentration against Shigella enteritidis strain. In kind it is functional. In outline:
as §1

For a further data set, the system named is Pseudomonas aeruginosa. Kind of data set: Minimal inhibitory concentration against Pseudomonas aeruginosa ATCC 9027 strain. In kind it is functional. The procedure, abridged: as §1
The next data set relates to Enterococcus faecalis. As to the kind of experiment: Minimal inhibitory concentration against Streptococcus faecalis LEP strain. Type of data set: functional. The procedure, abridged:
as §1

Data set [2] in a line: Urinary excretion in rat after 0-4 hours of oral administration at 50 mg/kg. In kind it is ADME, organism-based. Further details: dose 50 mg/kg, route oral. The following applies: urine. The procedure, abridged: (§2)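 Fasted male Wistar rats, three per group, dosed orally at 50 mg/kg. Urine collected over 0-4, 4-8 and 8-24 h, diluted 1:100 in ultrapure water, then treated with water and 70% perchloric acid, vortexed and centrifuged. Supernatant analysed by HPLC with pH 2.8 KH2PO4/phosphoric acid mobile phase. Result given as % of administered dose excreted.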

Data set [3] can be described thus: Plasma concentration level in rat after 4 hours of oral administration at 50 mg/kg. Type of data set: ADME, organism-based. Also on record: dose 50 mg/kg, route oral. In outline: (§3)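 Fasted male Wistar rats, three per group, single oral dose 50 mg/kg. Plasma taken at timed points, deproteinized with 70% perchloric acid, vortexed, centrifuged; supernatant analysed by HPLC, mobile-phase buffer 0.01 M KH2PO4 brought to pH 2.8 with phosphoric acid. Values as mean ± error over the group.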

Data set [4] can be described thus: Plasma concentration level in rat after 15 hours of oral administration at 50 mg/kg. In kind it is ADME, organism-based. Also on record: dose 50 mg/kg, route oral. The procedure, abridged: as §3
Data set [5] is described as follows: Urinary excretion in rat after 8-24 hours of oral administration at 50 mg/kg. In kind it is ADME, organism-based. Also on record: dose 50 mg/kg, route oral. To be noted: urine. The procedure, abridged: as §2
Data set [6] can be described thus: Plasma concentration level in rat after 1 hour of oral administration at 50 mg/kg. In kind it is ADME, organism-based. Further details: dose 50 mg/kg, route oral. In outline:
as §3

Data set [7] is described as follows: Urinary excretion in rat after 4-8 hours of oral administration at 50 mg/kg. In kind it is ADME, organism-based. Also on record: dose 50 mg/kg, route oral. The following applies: urine. In outline: as §2

Molecules are shown by their SMILES. Values after ≈ are worked out from the molar mass of the structure shown. Some results are limits rather than exact numbers.

For the compound `O=C(O)c1cn2c3c(c(Cl)c(F)cc3c1=O)SC(c1ccc(F)cc1)C2` (centres undefined), the minimal inhibitory concentration (MIC) in the data set with Staphylococcus aureus was 4 µg/mL (≈ 10.2 µM); in the data set on Enterobacter cloacae, 8 µg/mL (≈ 20.3 µM); in the data set with Escherichia coli it was 0.25 µg/mL (≈ 0.635 µM); against Klebsiella pneumoniae, 0.25 µg/mL (≈ 0.635 µM); against Proteus vulgaris, above 64 µg/mL; in data set [1], above 64 µg/mL. The MIC is above 64 µg/mL against Pseudomonas aeruginosa and 8 µg/mL (≈ 20.3 µM) against Enterococcus faecalis.

Take `CC1Cn2cc(C(=O)O)c(=O)c3cc(F)c(N4CCN(C=O)CC4)c(c32)S1` (centres undefined): the MIC against Staphylococcus aureus amounted to 16 µg/mL (≈ 40.9 µM); in the data set on Enterobacter cloacae, 1 µg/mL (≈ 2.55 µM); in the data set with Escherichia coli, 0.5 µg/mL (≈ 1.28 µM); in the data set with Klebsiella pneumoniae, 0.5 µg/mL (≈ 1.28 µM); with Proteus vulgaris, 64 µg/mL (≈ 164 µM); in [1], 1 µg/mL (≈ 2.55 µM). The figures for the MIC against Pseudomonas aeruginosa and in the data set on Enterococcus faecalis were 32 µg/mL (≈ 81.8 µM) and 64 µg/mL (≈ 164 µM), respectively.

Regarding `CC1Cn2cc(C(=O)O)c(=O)c3cc(F)c(N4CCN(S(=O)(=O)c5ccc(F)cc5)CC4)c(c32)S1` (centres undefined), the minimal inhibitory concentration (MIC) was 4 µg/mL (≈ 7.67 µM) against Staphylococcus aureus; 8 µg/mL (≈ 15.3 µM) in the data set on Enterobacter cloacae; 2 µg/mL (≈ 3.83 µM) against Escherichia coli; 1 µg/mL (≈ 1.92 µM) in the data set with Klebsiella pneumoniae; above 64 µg/mL in the data set with Proteus vulgaris; 8 µg/mL (≈ 15.3 µM) in data set [1]. Further, the minimum inhibitory concentration (MIC) in the data set on Pseudomonas aeruginosa was above 64 µg/mL; against Enterococcus faecalis, 16 µg/mL (≈ 30.7 µM).

Turning to `CN1CCN(c2c(F)cc3c(=O)c(C(=O)O)cn4c3c2SC(c2ccc(F)cc2)C4)CC1` (centres undefined), the MIC is 16 µg/mL (≈ 35 µM) against Staphylococcus aureus; 32 µg/mL (≈ 69.9 µM) in the data set on Enterobacter cloacae; 8 µg/mL (≈ 17.5 µM) with Escherichia coli; above 64 µg/mL in the data set on Klebsiella pneumoniae; above 64 µg/mL in the data set on Proteus vulgaris; 64 µg/mL (≈ 140 µM) in [1]. The minimum inhibitory concentration (MIC) against Pseudomonas aeruginosa was above 64 µg/mL; against Enterococcus faecalis, 64 µg/mL (≈ 140 µM).

In the case of `CC1Cn2cc(C(=O)O)c(=O)c3cc(F)c(N4CCN(Cc5ccccc5C(F)(F)F)CC4)c(c32)S1` (centres undefined), the MIC against Staphylococcus aureus was above 64 µg/mL; with Enterobacter cloacae, above 64 µg/mL; with Escherichia coli, 8 µg/mL (≈ 15.3 µM); against Klebsiella pneumoniae it was 8 µg/mL (≈ 15.3 µM); in the data set on Proteus vulgaris, above 64 µg/mL; in data set [1] it was above 64 µg/mL. Moreover, the MIC in the data set with Pseudomonas aeruginosa and against Enterococcus faecalis was above 64 µg/mL throughout.

Take `O=C(O)c1cn2c3c(c(Cl)c(F)cc3c1=O)SC(c1ccccc1F)C2` (centres undefined): the MIC against Staphylococcus aureus is 8 µg/mL (≈ 20.3 µM); against Enterobacter cloacae, above 64 µg/mL; with Escherichia coli, 0.5 µg/mL (≈ 1.27 µM); with Klebsiella pneumoniae it was 0.5 µg/mL (≈ 1.27 µM); against Proteus vulgaris it was above 64 µg/mL; in data set [1] it was above 64 µg/mL. Also, the results for the minimum inhibitory concentration (MIC) in the data set with Pseudomonas aeruginosa and against Enterococcus faecalis were above 64 µg/mL and 4 µg/mL (≈ 10.2 µM), respectively.

For the compound `CN1CCN(c2c(F)cc3c(=O)c(C(=O)O)cn4c3c2SCC4)CC1` [RUFLOXACIN], the dose excreted in data set [2] is 2.18%; in [5], 15.6%; in data set [7], 10.5%. The compound further came in with a concentration at 4 h in [3] of 4430 ng/mL. Also, the concentration at 15 h in [4] came out at 410 ng/mL. In addition, the MIC in the data set with Staphylococcus aureus is 1 µg/mL (≈ 2.75 µM); in the data set with Enterobacter cloacae it was 2 µg/mL (≈ 5.5 µM); against Escherichia coli it was 0.25 µg/mL (≈ 0.688 µM); with Klebsiella pneumoniae it was 0.12 µg/mL (≈ 0.33 µM); against Proteus vulgaris, 4 µg/mL (≈ 11 µM); in [1] it was 2 µg/mL (≈ 5.5 µM). Besides, the values for the minimal inhibitory concentration (MIC) in the data set with Pseudomonas aeruginosa and in the data set with Enterococcus faecalis were 8 µg/mL (≈ 22 µM) and 16 µg/mL (≈ 44 µM), respectively. In data set [6], this compound yielded a concentration at 1 h of 7740 ng/mL.

For the compound `CCNCC1CCN(c2c(F)cc3c(=O)c(C(=O)O)cn4c3c2SC(C)C4)C1` (centres undefined), the MIC against Staphylococcus aureus is 4 µg/mL (≈ 9.86 µM); in the data set on Enterobacter cloacae, 8 µg/mL (≈ 19.7 µM); in the data set with Escherichia coli, 0.25 µg/mL (≈ 0.617 µM); against Klebsiella pneumoniae, 0.25 µg/mL (≈ 0.617 µM); with Proteus vulgaris it was above 64 µg/mL; in [1], 8 µg/mL (≈ 19.7 µM). The minimal inhibitory concentration (MIC) was above 64 µg/mL in the data set on Pseudomonas aeruginosa and 16 µg/mL (≈ 39.5 µM) in the data set with Enterococcus faecalis.

As to `CC1Cn2cc(C(=O)O)c(=O)c3cc(F)c(N4CCN(c5ccc(F)cc5)CC4)c(c32)S1` (centres undefined), the minimal inhibitory concentration (MIC) was 8 µg/mL (≈ 17.5 µM) with Staphylococcus aureus; above 64 µg/mL with Enterobacter cloacae; 8 µg/mL (≈ 17.5 µM) against Escherichia coli; above 64 µg/mL in the data set on Klebsiella pneumoniae; above 64 µg/mL against Proteus vulgaris; above 64 µg/mL in data set [1]. The minimum inhibitory concentration (MIC) was above 64 µg/mL against Pseudomonas aeruginosa and 4 µg/mL (≈ 8.74 µM) in the data set with Enterococcus faecalis.

In the case of `CC1CN(c2c(F)cc3c(=O)c(C(=O)O)cn4c3c2SC(C)C4)CC(C)N1` (centres undefined), the minimum inhibitory concentration (MIC) in the data set on Staphylococcus aureus was 4 µg/mL (≈ 10.2 µM); against Enterobacter cloacae it was 4 µg/mL (≈ 10.2 µM); in the data set with Escherichia coli it was 0.25 µg/mL (≈ 0.639 µM); in the data set with Klebsiella pneumoniae it was 0.25 µg/mL (≈ 0.639 µM); in the data set on Proteus vulgaris, above 64 µg/mL; in [1] it was 4 µg/mL (≈ 10.2 µM). Besides, the values for the MIC in the data set on Pseudomonas aeruginosa and with Enterococcus faecalis were 32 µg/mL (≈ 81.7 µM) and 64 µg/mL (≈ 163 µM), respectively.

Regarding `O=C(O)c1cn2c3c(c(Cl)c(F)cc3c1=O)SC(c1cccc(F)c1)C2` (centres undefined), the MIC in the data set with Staphylococcus aureus was 2 µg/mL (≈ 5.08 µM); against Enterobacter cloacae, above 64 µg/mL; with Escherichia coli, 2 µg/mL (≈ 5.08 µM); in the data set on Klebsiella pneumoniae, 2 µg/mL (≈ 5.08 µM); in the data set on Proteus vulgaris it was above 64 µg/mL; in data set [1] it was above 64 µg/mL. For the same compound, the MIC in the data set with Pseudomonas aeruginosa was above 64 µg/mL; in the data set with Enterococcus faecalis, 32 µg/mL (≈ 81.3 µM).
